# Measured values collected from several papers.
# Compare with care: the assays were run in different laboratories.
# Target: TGF-beta receptor type-2 (TGFBR2, Homo sapiens, UniProt P37173)
SMILES,test,conditions,remaining binding
COc1cnc(Nc2cccc(S(N)(=O)=O)c2)nc1N1CCN(c2ccccc2)CC1,"binding, competition with immobilised ligand",1 µM,100%
O=C(O)[C@@H]1[C@@H](Cn2nnc3ccccc3c2=O)CC[C@H]1C(=O)c1ccc(OCCC2CCOCC2)cc1,"cell-free assay, competition with immobilised ligand",1 µM,100%
COc1ccnn2ncc(-c3ccnc(N(C)C)n3)c12,binding,1 µM,100%
COc1ccc2c(O[C@@H]3C[C@H]4C(=O)N[C@]5(C(=O)O)CC5/C=C\CCCCC[C@H](NC(=O)OC5CCCC5)C(=O)N4C3)cc(-c3csc(NC(=O)C(C)C)n3)nc2c1C (stereo partly drawn),"cell-free assay, competition with immobilised ligand",1 µM,93%
Cc1cnn2ncc(-c3ccnc(N(C)C)n3)c2c1,binding,1 µM,80%
O=C(c1ccc(Nc2ncc(Cl)c(-c3cc4ccccc4s3)n2)cc1)N1CCC(N2CCCC2)CC1,"binding, competition with immobilised ligand",1 µM,84%
O=C(N[C@H]1CCCCC/C=C\C2C[C@@]2(C(=O)O)NC(=O)[C@@H]2C[C@@H](Oc3ccncc3)CN2C1=O)OC1CCCC1 (stereo partly drawn),"cell-free assay, competition with immobilised ligand",1 µM,85%
FC(F)(F)Oc1cccc(-c2cnc3ccc(-c4ccncc4)nn23)c1,"cell-free assay, competition with immobilised ligand",5 µM,66%
Cc1cnc(Nc2ccc(C(=O)N3CCC(N4CCCC4)CC3)cc2)nc1-c1cc2ccccc2s1,"binding, competition with immobilised ligand",1 µM,61%
COc1cccc(CNC(=O)c2nc3scc(COCc4ccc(C(=O)O)cc4)c3c(=O)[nH]2)c1,"cell-free assay, competition with immobilised ligand",1 µM,97%
COc1cnc(Nc2cccc(S(N)(=O)=O)c2)nc1N1CCN(c2ccccc2)C(=O)C1,"binding, competition with immobilised ligand",1 µM,100%
O=C(c1ccc(Nc2ncc(Cl)c(-c3ccc(Cl)s3)n2)cc1)N1CCC(N2CCCC2)CC1,"binding, competition with immobilised ligand",1 µM,100%
Nc1ncc2c(n1)-c1c([nH]c3ccc(C#CC4CC4)cc13)CCCC2,"binding, competition with immobilised ligand",1 µM,100%
CN(CCCC(F)(F)F)c1nccc(-c2cnn3ncccc23)n1,binding,1 µM,73%
CC1=C(C#N)C(c2ccc3c(c2)c(NC(=O)c2ccccc2C)nn3C)C(C#N)=C(C)N1,"cell-free assay, competition with immobilised ligand",1 µM,99%
CN(C)c1nccc(-c2cnn3ncccc23)n1,binding,1 µM,73%
COCCOc1nc(-c2ccc(Cl)nc2)nc2c1CN(C(=O)c1ncn3ccccc13)CC2,"cell-free assay, competition with immobilised ligand",0.1 µM,94%
C[C@H]1CCN(c2nccc(-c3cnn4ncccc34)n2)C1,binding,1 µM,60%
O=C(Nc1c[nH]nc1C(=O)NC1CCNCC1)c1cc(F)cc(F)c1,"binding, competition with immobilised ligand",1 µM,90%
F[C@@H]1CCN(c2nccc(-c3cnn4ncccc34)n2)C1,binding,1 µM,100%
C=CC(=O)N1CCC(C(=O)NCC(=O)N2CCN(c3nc(-c4cnc(N)nc4C(F)F)nc(N4CCOCC4)n3)CC2)CC1,"binding, competition with immobilised ligand",1 µM,88%
